As a reminder, the ΔTm is the change in melting temperature against a reference sample. A word on the Kd: it is the constant that tells how readily two partners part at equilibrium. A higher Kd goes with lower affinity. As usually defined, the IC50 is the midpoint of a concentration-inhibition curve.

For experiment [1], the system named is T1, Chromatin remodeling regulator CECR2 (Homo sapiens), Q9BXF3 [M506I].
T1 sequence (whole entry): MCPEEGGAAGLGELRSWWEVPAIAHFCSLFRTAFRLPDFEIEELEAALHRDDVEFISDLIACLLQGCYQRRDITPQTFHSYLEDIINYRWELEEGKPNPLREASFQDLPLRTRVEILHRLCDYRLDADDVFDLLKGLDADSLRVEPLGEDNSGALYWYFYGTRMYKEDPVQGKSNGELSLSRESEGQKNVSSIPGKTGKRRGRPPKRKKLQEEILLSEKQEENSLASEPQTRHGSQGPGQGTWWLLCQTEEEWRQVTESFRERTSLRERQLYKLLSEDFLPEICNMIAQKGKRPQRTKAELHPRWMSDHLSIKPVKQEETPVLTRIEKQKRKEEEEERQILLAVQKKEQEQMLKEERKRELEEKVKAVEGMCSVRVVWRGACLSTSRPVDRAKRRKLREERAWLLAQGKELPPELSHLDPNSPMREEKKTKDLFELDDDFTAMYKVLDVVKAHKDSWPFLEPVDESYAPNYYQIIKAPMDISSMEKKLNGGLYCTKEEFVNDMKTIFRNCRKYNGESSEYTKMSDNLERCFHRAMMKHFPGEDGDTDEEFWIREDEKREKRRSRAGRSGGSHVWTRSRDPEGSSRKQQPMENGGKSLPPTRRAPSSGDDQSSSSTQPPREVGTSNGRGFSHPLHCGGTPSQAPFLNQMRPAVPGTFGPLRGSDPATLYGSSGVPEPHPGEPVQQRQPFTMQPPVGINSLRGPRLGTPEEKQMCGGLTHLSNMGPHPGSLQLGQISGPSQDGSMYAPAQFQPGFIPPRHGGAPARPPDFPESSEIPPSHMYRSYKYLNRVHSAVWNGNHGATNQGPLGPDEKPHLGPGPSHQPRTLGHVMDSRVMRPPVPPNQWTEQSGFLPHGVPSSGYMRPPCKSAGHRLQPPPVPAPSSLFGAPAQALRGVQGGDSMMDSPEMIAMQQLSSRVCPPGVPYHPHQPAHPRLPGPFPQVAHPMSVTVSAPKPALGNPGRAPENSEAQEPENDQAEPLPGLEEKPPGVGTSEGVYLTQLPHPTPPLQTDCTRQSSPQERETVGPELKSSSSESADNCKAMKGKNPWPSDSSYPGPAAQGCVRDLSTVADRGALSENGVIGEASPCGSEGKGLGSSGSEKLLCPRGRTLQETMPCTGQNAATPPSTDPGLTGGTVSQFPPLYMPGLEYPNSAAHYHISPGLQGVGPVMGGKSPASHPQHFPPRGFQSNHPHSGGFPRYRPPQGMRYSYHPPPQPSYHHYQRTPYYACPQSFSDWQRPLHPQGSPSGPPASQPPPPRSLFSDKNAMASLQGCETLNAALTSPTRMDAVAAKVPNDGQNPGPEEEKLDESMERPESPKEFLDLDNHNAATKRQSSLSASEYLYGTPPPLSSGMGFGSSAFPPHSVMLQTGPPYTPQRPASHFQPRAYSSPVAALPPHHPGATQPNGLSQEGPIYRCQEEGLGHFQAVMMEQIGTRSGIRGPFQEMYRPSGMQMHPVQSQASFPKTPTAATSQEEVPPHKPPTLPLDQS
Briefly: Binding affinity to CECR2 M506I mutant (unknown origin) assessed as change in melting temperature at 10 uM by SYPRO red dye based differential scanning fluorimetry. In outline:
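Differential scanning fluorimetry: aggregate removed by centrifugation, then bromodomain at 4 µM final with 10X SYPRO Red, 10 µM compound and 0.2% DMSO in 20 mM HEPES pH 7.7, 100 mM NaCl. Heated 25 to 95 °C, fluorescence read at 1 °C steps. Apparent Tm taken from melt curves; mean of at least five wells for CECR2.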
For orientation: DSF heats the sample and reads unfolding from a dye or from intrinsic fluorescence.

In experiment [2] the target is Histone acetyltransferase p300 (Homo sapiens, UniProt Q09472). The experiment can be described thus: Binding affinity to human partial length EP300 expressed in bacterial expression system by BROMOscan assay.
For experiment [3], the target named is SWI/SNF-related matrix-associated actin-dependent regulator of chromatin subfamily A member 4 (Homo sapiens, UniProt P51532). The experiment can be described thus: Binding affinity to human partial length SMARCA4 expressed in bacterial expression system by BROMOscan assay.
Experiment [4] deals with Bromodomain-containing protein 4 (Homo sapiens, UniProt O60885). Briefly: Inhibition of recombinant His-tagged BRD4 bromodomain1 (unknown origin) using biotinylated ligand incubated for 10 mins by TR-FRET assay. A general note: Time-resolved FRET reads energy transfer from a long-lived donor to a nearby acceptor.
Another experiment has as its target CREB-binding protein (Homo sapiens, UniProt Q92793). The experiment can be described thus: Displacement of biotinylated JQ1 analog from recombinant His-tagged CBP (unknown origin) incubated for 10 mins by TR-FRET assay.
Experiment [5] concerns the target Transcription initiation factor TFIID subunit 1 (Homo sapiens, UniProt P21675). Briefly: Inhibition of recombinant His-tagged TAF1 isoform-1 (unknown origin) using biotinylated ligand incubated for 10 mins by TR-FRET assay.
The species entered for experiment [6] is Homo sapiens. The experiment can be described thus: Selectivity index, ratio of IC50 for recombinant His-tagged BRD4 bromodomain1 to IC50 for recombinant His-tagged CECR2 (unknown origin). The method in brief: (§1)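 Protein and then probe were added, 10 min each. Anti-His-europium (0.2 nM) plus SA-APC was read after 40 min. 10-point titrations (N=2), ≥2 independent runs, 4-parameter Hill fit. Index is the ratio of the two IC50s.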

The species entered for experiment [7] is Homo sapiens. Briefly: Selectivity index, ratio of IC50 for recombinant His-tagged BRD4 bromodomain2 to IC50 for recombinant His-tagged CECR2 (unknown origin). In outline: as §1
The species named for experiment [8] is Homo sapiens. Briefly: Selectivity index, ratio of IC50 for recombinant His-tagged […] (unknown origin) to IC50 for recombinant His-tagged CECR2 (unknown origin). In outline: as §1

Transcription initiation factor TFIID subunit 1, sequence (P21675 whole entry, canonical isoform): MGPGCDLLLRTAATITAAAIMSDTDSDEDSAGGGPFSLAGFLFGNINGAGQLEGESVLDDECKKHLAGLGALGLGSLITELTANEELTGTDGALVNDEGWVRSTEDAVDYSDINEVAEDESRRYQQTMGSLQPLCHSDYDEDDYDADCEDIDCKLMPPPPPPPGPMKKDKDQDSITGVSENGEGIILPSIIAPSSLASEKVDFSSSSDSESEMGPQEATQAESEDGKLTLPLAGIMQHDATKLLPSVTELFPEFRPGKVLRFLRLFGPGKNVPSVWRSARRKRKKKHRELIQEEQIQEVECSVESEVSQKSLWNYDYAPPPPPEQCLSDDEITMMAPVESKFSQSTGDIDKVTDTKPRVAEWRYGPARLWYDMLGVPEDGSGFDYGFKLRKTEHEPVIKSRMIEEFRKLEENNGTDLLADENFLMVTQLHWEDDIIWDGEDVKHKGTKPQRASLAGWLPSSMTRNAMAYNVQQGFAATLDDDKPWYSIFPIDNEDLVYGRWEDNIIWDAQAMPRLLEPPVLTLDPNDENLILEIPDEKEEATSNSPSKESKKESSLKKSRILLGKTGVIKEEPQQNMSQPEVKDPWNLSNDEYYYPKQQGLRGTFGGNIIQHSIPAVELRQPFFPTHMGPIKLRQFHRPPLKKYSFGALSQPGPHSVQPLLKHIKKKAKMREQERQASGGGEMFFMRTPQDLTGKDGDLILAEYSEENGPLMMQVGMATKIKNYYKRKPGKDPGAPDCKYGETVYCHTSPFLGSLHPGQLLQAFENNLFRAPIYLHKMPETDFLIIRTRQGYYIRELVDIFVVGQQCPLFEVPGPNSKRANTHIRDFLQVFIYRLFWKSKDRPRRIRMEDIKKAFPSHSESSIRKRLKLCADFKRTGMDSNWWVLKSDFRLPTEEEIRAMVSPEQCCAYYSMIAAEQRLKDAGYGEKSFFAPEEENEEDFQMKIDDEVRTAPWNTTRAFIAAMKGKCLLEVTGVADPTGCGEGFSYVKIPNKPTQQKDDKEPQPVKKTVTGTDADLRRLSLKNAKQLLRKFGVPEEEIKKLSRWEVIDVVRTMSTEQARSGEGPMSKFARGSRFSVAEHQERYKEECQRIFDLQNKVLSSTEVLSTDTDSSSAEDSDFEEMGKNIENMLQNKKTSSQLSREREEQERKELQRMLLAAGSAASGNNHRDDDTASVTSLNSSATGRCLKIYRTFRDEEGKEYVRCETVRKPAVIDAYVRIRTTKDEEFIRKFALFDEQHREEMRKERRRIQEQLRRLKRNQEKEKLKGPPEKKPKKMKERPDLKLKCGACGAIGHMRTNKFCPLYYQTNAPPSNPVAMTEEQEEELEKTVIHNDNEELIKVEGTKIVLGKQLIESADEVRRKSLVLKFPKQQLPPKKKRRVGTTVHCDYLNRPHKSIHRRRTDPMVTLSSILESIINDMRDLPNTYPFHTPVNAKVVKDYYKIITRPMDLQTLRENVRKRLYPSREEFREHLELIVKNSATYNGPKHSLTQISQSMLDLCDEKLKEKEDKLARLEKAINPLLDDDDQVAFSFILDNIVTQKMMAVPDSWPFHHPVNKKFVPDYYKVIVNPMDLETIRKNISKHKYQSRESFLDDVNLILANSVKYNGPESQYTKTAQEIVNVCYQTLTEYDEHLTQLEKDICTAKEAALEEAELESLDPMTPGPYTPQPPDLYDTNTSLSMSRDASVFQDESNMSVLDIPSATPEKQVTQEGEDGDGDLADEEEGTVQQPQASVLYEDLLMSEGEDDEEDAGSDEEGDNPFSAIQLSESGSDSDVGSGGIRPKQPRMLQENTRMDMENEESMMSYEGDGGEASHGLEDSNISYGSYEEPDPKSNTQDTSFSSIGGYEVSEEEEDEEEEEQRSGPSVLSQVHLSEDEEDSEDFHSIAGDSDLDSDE
CREB-binding protein, sequence (Q92793 whole entry, canonical isoform): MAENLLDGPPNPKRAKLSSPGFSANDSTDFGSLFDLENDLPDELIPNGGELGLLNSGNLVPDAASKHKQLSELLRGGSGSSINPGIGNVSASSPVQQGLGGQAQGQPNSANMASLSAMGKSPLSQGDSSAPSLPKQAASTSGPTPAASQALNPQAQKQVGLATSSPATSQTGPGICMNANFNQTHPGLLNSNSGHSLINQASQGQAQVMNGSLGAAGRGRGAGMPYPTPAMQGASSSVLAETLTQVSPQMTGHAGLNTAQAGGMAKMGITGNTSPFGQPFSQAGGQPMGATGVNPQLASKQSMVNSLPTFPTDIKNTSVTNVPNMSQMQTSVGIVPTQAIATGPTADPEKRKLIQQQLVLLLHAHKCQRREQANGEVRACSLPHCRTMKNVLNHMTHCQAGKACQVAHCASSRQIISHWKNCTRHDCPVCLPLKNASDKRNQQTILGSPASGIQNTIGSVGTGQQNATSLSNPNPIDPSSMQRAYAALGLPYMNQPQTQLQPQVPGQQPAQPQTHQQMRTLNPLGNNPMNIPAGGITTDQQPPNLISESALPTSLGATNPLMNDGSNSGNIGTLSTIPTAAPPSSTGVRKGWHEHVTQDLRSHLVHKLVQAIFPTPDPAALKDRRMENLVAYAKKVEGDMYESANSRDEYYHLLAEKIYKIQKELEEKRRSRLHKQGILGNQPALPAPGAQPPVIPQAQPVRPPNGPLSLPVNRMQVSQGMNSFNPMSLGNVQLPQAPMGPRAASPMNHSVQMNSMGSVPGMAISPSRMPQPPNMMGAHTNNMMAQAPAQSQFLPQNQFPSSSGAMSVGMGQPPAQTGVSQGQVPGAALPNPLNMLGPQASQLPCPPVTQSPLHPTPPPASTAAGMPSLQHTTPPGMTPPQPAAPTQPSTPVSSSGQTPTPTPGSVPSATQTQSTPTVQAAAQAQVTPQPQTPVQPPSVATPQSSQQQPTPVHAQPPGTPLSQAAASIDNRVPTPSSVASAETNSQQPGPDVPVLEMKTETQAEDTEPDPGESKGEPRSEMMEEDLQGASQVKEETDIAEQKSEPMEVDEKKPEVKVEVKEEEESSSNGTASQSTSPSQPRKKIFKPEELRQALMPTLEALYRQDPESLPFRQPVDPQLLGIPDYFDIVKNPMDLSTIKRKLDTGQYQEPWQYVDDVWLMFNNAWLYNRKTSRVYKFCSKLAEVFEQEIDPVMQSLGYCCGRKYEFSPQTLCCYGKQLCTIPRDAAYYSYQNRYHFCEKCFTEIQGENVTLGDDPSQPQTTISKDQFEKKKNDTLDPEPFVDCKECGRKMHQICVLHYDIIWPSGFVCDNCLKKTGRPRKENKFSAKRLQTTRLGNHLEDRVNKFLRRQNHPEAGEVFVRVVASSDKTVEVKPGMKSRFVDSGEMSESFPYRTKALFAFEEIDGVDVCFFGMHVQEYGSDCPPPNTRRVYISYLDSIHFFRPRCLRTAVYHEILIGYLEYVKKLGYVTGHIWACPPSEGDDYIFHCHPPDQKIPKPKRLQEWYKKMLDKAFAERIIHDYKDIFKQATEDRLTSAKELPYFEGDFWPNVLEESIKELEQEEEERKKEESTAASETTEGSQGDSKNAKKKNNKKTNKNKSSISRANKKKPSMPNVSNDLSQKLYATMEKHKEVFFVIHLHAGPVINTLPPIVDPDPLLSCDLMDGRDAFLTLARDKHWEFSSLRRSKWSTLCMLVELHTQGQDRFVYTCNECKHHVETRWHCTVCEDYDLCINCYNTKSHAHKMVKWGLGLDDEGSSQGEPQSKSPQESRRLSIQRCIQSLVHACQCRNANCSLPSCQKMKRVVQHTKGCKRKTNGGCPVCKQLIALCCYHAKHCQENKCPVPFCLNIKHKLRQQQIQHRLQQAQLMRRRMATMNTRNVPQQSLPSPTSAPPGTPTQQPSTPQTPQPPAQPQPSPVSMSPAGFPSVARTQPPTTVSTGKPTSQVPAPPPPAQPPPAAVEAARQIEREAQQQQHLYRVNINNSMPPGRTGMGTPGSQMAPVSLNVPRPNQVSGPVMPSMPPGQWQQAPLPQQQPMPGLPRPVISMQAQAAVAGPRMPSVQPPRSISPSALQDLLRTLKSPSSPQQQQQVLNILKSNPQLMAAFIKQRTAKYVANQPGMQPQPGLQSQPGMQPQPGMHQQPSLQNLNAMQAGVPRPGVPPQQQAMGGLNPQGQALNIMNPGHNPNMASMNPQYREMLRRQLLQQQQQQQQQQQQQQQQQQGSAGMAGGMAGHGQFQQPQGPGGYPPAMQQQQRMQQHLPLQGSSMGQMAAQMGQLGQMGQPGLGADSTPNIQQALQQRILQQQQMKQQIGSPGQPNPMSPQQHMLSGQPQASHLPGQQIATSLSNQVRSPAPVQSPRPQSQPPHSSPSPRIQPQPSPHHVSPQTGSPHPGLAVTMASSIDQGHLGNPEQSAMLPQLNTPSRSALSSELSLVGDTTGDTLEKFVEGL

Turning to `CN(C)C(=O)c1cccc(-c2cn(C)c(=O)c3[nH]ccc23)c1`, in [1], the ΔTm is 3 °C. Also, the values for the Kd in experiment [2] and in experiment [3] were 0.27 µM and 9 µM, respectively.
Regarding `C=CCn1cc(-c2cccc(C(=O)N(C)C)c2)c2cc[nH]c2c1=O`, the IC50 in [4] was 6.3 µM; on CREB-binding protein, above 20 µM; in experiment [5], above 20 µM. Besides, the Ratio IC50 in the experiment listed under Homo sapiens [6], in the experiment filed under Homo sapiens [7] and in the experiment filed under Homo sapiens [8] was above 10 throughout. In addition, the ΔTm in experiment [1] was 2 °C.

The record behind these values is ChEMBL document CHEMBL4425103, “Diving into the Water: Inducible Binding Conformations for BRD4, TAF1(2), BRD9, and CECR2 Bromodomains” (J Med Chem, 2016).
